Experimental data taken from ChEMBL document CHEMBL1146380, “Synthesis, antimicrobial activity, and QSAR studies of furan-3-carboxamides” (2007).
Converted amounts (≈) assume the structure as drawn. The source made the active and inactive calls. No cut-off for these calls is given here.

How the values were obtained:
Candida albicans = test: Antimicrobial activity against Candida albicans ATCC 44373 by broth microdilution method; assay type: functional
Outline: (§1)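 Yeasts grown on potato dextrose agar. Inoculum was standardized by McFarland turbidity as for bacteria, into RPMI 1640 broth (M27-A2). DMSO-dissolved compound was tested in twofold dilutions from 320 to 1.25 at 35 °C for 24 h, in duplicate. MIC was the lowest concentration completely inhibiting visible growth. Fungicidal concentration was read by subculturing 20 µL from clear wells on Sabouraud dextrose agar at 35 °C.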

Candida dubliniensis = test: Antimicrobial activity against Candida dubliniensis CBS 7987 by broth microdilution method; assay type: functional; outline: as §1
Nakaseomyces glabratus = test: Antimicrobial activity against Candida glabrata […] by broth microdilution method; assay type: functional; outline: as §1
[1] = system: Cryptococcus deneoformans; test: Antimicrobial activity against Cryptococcus neoformans var.neoformans serotype D ATCC 28952 by broth microdilution method; assay type: functional
Outline: (§2)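 Organism grown on potato dextrose agar, with turbidity-standardized inoculum in RPMI 1640 broth (M27-A2). DMSO-dissolved compound was tested in twofold dilutions from 320 to 1.25 at 35 °C, incubated up to 72 h, in duplicate. MIC was the lowest concentration with no visible growth. Cidal concentration was read by subculturing 20 µL from clear wells on Sabouraud dextrose agar, incubated for the same period.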

Saccharomyces cerevisiae = test: Antimicrobial activity against Saccharomyces cerevisiae ATCC 2601 by broth microdilution method; assay type: functional; outline: as §2
Staphylococcus aureus = test: Antimicrobial activity against Staphylococcus aureus ATCC 25923 by broth microdilution method; assay type: functional
Outline: (§3)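 Bacteria grown overnight on Mueller–Hinton agar. Colonies were suspended in saline to McFarland turbidity (about 10^8 cfu/mL), diluted 1:100 in saline, then 1:20 in Mueller–Hinton broth, giving 5 · 10^4 cfu/mL per well. DMSO-dissolved compound was tested in twofold dilutions from 320 to 1.25 at 35 °C for 24 h. MIC was the lowest concentration with no visible turbidity (M7-A4). Bactericidal concentration was read by subculturing clear wells on Mueller–Hinton agar.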

Klebsiella pneumoniae = test: Antimicrobial activity against Klebsiella pneumoniae ATCC 1003 by broth microdilution method; assay type: functional; outline: as §3
Escherichia coli = test: Antimicrobial activity against Escherichia coli ATCC 25922 by broth microdilution method; assay type: functional; outline: as §3
[2] = (§4) Antimicrobial activity against Salmonella setubal ATCC 19196 by broth microdilution method; assay type: functional, Salmonella enterica subsp. enterica serovar Setubal; settings: Salmonella enterica; outline: as §3
[3] = system: Salmonella enterica subsp. enterica serovar Setubal; test: as §4; assay type: functional; outline: as §3
Prototheca zopfii = test: Antimicrobial activity against Prototheca zopfii by broth microdilution method; assay type: functional; outline: as §2
Pseudomonas aeruginosa = test: Antimicrobial activity against Pseudomonas aeruginosa ATCC 27853 by broth microdilution method; assay type: functional; outline: as §3
Rhizopus arrhizus = test: Antimicrobial activity against Rhizopus oryzae isolate by broth microdilution method; assay type: functional
Sporothrix schenckii = test: Antimicrobial activity against Sporothrix schenckii ATCC 1146 by broth microdilution method; assay type: functional
Fusarium solani = test: Antimicrobial activity against Fusarium solani isolate by broth microdilution method; assay type: functional
Aspergillus fumigatus = test: Antimicrobial activity against Aspergillus fumigatus isolate by broth microdilution method; assay type: functional
Aspergillus flavus = test: Antimicrobial activity against Aspergillus flavus isolate by broth microdilution method; assay type: functional
Aspergillus niger = test: Antimicrobial activity against Aspergillus niger isolate by broth microdilution method; assay type: functional
Aspergillus terreus = test: Antimicrobial activity against Aspergillus terreus isolate by broth microdilution method; assay type: functional
Scedosporium boydii = test: Antimicrobial activity against Pseudallescheria boydii isolate by broth microdilution method; assay type: functional

Row | Structure (SMILES) | Activity (Candida albicans) | Activity (Candida dubliniensis) | Activity (Nakaseomyces glabratus) | MIC [1] | Activity (Staphylococcus aureus) | MIC (Staphylococcus aureus) | Activity (Klebsiella pneumoniae) | MIC (Klebsiella pneumoniae) | Activity (Escherichia coli) | MIC (Escherichia coli) | MIC [2] | Activity [3] | Activity (Prototheca zopfii) | MIC (Prototheca zopfii) | MIC (Pseudomonas aeruginosa) | Activity (Rhizopus arrhizus) | MIC (Rhizopus arrhizus) | Activity (Sporothrix schenckii) | MIC (Sporothrix schenckii) | Activity (Fusarium solani) | also measured
1 | Cc1ccc(S(=O)(=O)NNC(=O)c2ccoc2)cc1 | inactive | inactive | inactive | 320 µg/mL (≈ 1140 µM) | inactive | 320 µg/mL (≈ 1140 µM) | inactive | 320 µg/mL (≈ 1140 µM) | inactive | 320 µg/mL (≈ 1140 µM) | 320 µg/mL (≈ 1140 µM) | inactive | inactive | 320 µg/mL (≈ 1140 µM) | 160 µg/mL (≈ 571 µM) | inactive | 320 µg/mL (≈ 1140 µM) | inactive | 160 µg/mL (≈ 571 µM) | inactive | MFC [1]: 320 µg/mL (≈ 1140 µM); MFC (Saccharomyces cerevisiae): 320 µg/mL (≈ 1140 µM); MIC (Saccharomyces cerevisiae): 160 µg/mL (≈ 571 µM); MBC (Pseudomonas aeruginosa): 320 µg/mL (≈ 1140 µM); MIC (Fusarium solani): 320 µg/mL (≈ 1140 µM); MFC (Aspergillus fumigatus): 320 µg/mL (≈ 1140 µM); MIC (Aspergillus fumigatus): 320 µg/mL (≈ 1140 µM); Activity (Aspergillus flavus): inactive; MIC (Aspergillus flavus): 320 µg/mL (≈ 1140 µM); Activity (Aspergillus niger): inactive; Activity (Aspergillus terreus): inactive; MIC (Aspergillus terreus): 320 µg/mL (≈ 1140 µM); MFC (Scedosporium boydii): 160 µg/mL (≈ 571 µM); MIC (Scedosporium boydii): 160 µg/mL (≈ 571 µM)
2 | NS(=O)(=O)c1ccc(NC(=O)c2ccoc2)cc1 | inactive | inactive | inactive | – | inactive | – | – | 20 µg/mL (≈ 75.1 µM) | inactive | – | 160 µg/mL (≈ 601 µM) | inactive | inactive | – | – | inactive | – | inactive | – | inactive | Activity [1]: inactive; Activity (Saccharomyces cerevisiae): inactive; MBC (Klebsiella pneumoniae; read-out: MFC): 320 µg/mL (≈ 1200 µM); Activity (Pseudomonas aeruginosa): inactive; Activity (Aspergillus fumigatus): inactive; MFC (Aspergillus flavus): 320 µg/mL (≈ 1200 µM); MIC (Aspergillus flavus): 320 µg/mL (≈ 1200 µM); MFC (Aspergillus niger): 320 µg/mL (≈ 1200 µM); MIC (Aspergillus niger): 320 µg/mL (≈ 1200 µM); Activity (Aspergillus terreus): inactive; Activity (Scedosporium boydii): inactive
3 | O=C(NCc1ccccn1)c1ccoc1 | inactive | inactive | inactive | 320 µg/mL (≈ 1580 µM) | inactive | 320 µg/mL (≈ 1580 µM) | inactive | 320 µg/mL (≈ 1580 µM) | inactive | 320 µg/mL (≈ 1580 µM) | 320 µg/mL (≈ 1580 µM) | inactive | inactive | 320 µg/mL (≈ 1580 µM) | 320 µg/mL (≈ 1580 µM) | inactive | 320 µg/mL (≈ 1580 µM) | inactive | 320 µg/mL (≈ 1580 µM) | inactive | Activity [1]: inactive; Activity (Saccharomyces cerevisiae): inactive; Activity (Pseudomonas aeruginosa): inactive; MIC (Fusarium solani): 320 µg/mL (≈ 1580 µM); Activity (Aspergillus fumigatus): inactive; MFC (Aspergillus flavus): 320 µg/mL (≈ 1580 µM); MIC (Aspergillus flavus): 320 µg/mL (≈ 1580 µM); Activity (Aspergillus niger): inactive; Activity (Aspergillus terreus): inactive; MIC (Aspergillus terreus): 320 µg/mL (≈ 1580 µM); MFC (Scedosporium boydii): 320 µg/mL (≈ 1580 µM); MIC (Scedosporium boydii): 320 µg/mL (≈ 1580 µM)
4 | N=C(NC(=O)c1ccoc1)c1ccccc1 | inactive | inactive | inactive | 160 µg/mL (≈ 747 µM) | inactive | 320 µg/mL (≈ 1490 µM) | inactive | 320 µg/mL (≈ 1490 µM) | inactive | 320 µg/mL (≈ 1490 µM) | 320 µg/mL (≈ 1490 µM) | inactive | – | 160 µg/mL (≈ 747 µM) | 320 µg/mL (≈ 1490 µM) | – | 320 µg/mL (≈ 1490 µM) | – | 320 µg/mL (≈ 1490 µM) | inactive | MFC [1]: 320 µg/mL (≈ 1490 µM); Activity (Saccharomyces cerevisiae): inactive; MFC (Prototheca zopfii): 320 µg/mL (≈ 1490 µM); Activity (Pseudomonas aeruginosa): inactive; MFC (Rhizopus arrhizus): 320 µg/mL (≈ 1490 µM); MFC (Sporothrix schenckii): 320 µg/mL (≈ 1490 µM); MIC (Fusarium solani): 320 µg/mL (≈ 1490 µM); MFC (Aspergillus fumigatus): 320 µg/mL (≈ 1490 µM); MIC (Aspergillus fumigatus): 320 µg/mL (≈ 1490 µM); Activity (Aspergillus flavus): inactive; Activity (Aspergillus niger): inactive; MIC (Aspergillus niger): 320 µg/mL (≈ 1490 µM); MFC (Aspergillus terreus): 320 µg/mL (≈ 1490 µM); MIC (Aspergillus terreus): 320 µg/mL (≈ 1490 µM); MFC (Scedosporium boydii): 160 µg/mL (≈ 747 µM); MIC (Scedosporium boydii): 160 µg/mL (≈ 747 µM)
